Measured values taken from ChEMBL document CHEMBL4765459, “Synthesis and bioactivity of phenyl substituted furan and oxazole carboxylic acid derivatives as potential PDE4 inhibitors” (Eur J Med Chem, 2020).

How the values were obtained:
Homo sapiens = species on record: Homo sapiens; assay: Selectivity ratio of IC50 for inhibition of human U937 cells derived PDE4D to inhibition of human U937 cells derived PDE4B
[1] = target: T1, 3',5'-cyclic-AMP phosphodiesterase 4B (Homo sapiens, UniProt Q07343); assay: Inhibition of PDE4B in human PBMC assessed as reduction in LPS-induced TNFalpha release preincubated for 30 mins followed by LPS stimulation and measured after 18 hrs by TR-FRET assay
T1 sequence (Q07343 whole entry): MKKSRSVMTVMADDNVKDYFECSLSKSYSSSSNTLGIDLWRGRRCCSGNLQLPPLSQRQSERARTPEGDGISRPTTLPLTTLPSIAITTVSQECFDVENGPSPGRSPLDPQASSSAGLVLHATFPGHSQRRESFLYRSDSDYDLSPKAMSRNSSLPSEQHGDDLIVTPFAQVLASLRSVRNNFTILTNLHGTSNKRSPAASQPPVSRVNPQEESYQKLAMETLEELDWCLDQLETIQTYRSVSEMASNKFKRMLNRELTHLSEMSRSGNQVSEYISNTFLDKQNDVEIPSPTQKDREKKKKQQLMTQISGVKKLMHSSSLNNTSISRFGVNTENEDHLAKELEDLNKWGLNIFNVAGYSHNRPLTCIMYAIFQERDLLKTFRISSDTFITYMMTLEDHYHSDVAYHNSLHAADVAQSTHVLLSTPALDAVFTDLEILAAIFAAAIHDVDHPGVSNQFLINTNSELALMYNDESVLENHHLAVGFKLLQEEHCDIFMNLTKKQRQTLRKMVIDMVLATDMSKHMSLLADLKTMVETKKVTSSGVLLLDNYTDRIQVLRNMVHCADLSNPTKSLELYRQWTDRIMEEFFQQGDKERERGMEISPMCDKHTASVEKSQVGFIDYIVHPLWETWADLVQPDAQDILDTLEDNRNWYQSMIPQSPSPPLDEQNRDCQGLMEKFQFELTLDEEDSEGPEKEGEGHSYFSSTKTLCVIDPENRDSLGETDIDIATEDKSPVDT
How it was run: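 Human PBMCs from buffy coats, blood first diluted 1:1 with saline, isolated on Lymphoprep. Compound pre-incubation 30 min, then LPS stimulation for 18 h. IC50 reported.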

[2] = target: 3',5'-cyclic-AMP phosphodiesterase 4D (Homo sapiens, UniProt Q08499); assay: Inhibition of human U-937 cells derived PDE4D using [3H] cAMP as substrate measured after 30 mins
Sequence of 3',5'-cyclic-AMP phosphodiesterase 4D (Q08499 whole entry): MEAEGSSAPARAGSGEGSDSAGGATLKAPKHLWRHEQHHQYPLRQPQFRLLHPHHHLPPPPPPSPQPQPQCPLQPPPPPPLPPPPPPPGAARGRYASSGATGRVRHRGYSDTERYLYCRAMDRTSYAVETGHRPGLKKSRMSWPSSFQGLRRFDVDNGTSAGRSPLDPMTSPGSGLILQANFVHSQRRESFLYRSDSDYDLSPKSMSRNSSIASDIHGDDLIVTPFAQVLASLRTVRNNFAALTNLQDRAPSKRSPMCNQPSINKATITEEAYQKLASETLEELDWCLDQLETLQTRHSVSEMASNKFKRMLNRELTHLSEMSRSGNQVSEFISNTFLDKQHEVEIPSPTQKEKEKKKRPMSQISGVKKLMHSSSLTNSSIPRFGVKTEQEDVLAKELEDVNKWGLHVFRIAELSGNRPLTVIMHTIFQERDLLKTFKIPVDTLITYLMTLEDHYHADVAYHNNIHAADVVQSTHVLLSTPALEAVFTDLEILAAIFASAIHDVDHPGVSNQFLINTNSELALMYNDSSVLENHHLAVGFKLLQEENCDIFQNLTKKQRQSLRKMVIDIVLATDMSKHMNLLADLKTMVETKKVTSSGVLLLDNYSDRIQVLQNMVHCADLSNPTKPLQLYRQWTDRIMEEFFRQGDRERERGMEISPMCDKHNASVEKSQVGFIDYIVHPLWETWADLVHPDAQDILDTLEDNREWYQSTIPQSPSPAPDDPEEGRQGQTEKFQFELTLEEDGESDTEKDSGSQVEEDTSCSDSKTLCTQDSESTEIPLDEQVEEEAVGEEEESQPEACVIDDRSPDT
How it was run: (§1)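 Enzyme from human monocyte-derived U937 cells, stored at −20 °C and diluted in triple-distilled water containing BSA. Substrate was [3H]cAMP (300,000 dpm/assay) in 100 mmol/L Tris-HCl pH 8.0 with 5 mmol/L EGTA. Compound added in DMSO. Incubation 30 min at 30 °C. Duplicates run at several compound concentrations.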

[3] = target: T1, 3',5'-cyclic-AMP phosphodiesterase 4B; assay: Inhibition of human U-937 cells derived PDE4B using [3H] cAMP as substrate measured after 30 mins; how it was run: as §1
Rattus norvegicus = assay: Antiinflammatory activity in LPS induced Sprague-Dawley rat model of asthma and COPD assessed as inhibition of neutrophilia at 10 mg/kg, po preincubated for 30 mins followed by LPS stimulation and measured after 6 hrs relative to control; assay type: functional; conditions: time 6.5 hrs
How it was run: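 Male Sprague Dawley rats, acclimatized one week and randomized by body weight, n = 6 per group. Compound given orally, suspended in 0.25% sodium carboxymethylcellulose, half an hour before LPS exposure. Bronchoalveolar lavage done 6 h after LPS. Total cell count and differential leukocyte count compared with control.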

Mus musculus = assay: Antiinflammatory activity in LPS induced Swiss albino mouse model of sepsis assessed as inhibition of TNFalpha production at 10 mg/kg, po preincubated for 30 mins followed by LPS stimulation and measured after 90 mins by ELISA relative to control; assay type: functional; conditions: 2 h, time 120 min
How it was run: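 Female Swiss albino mice, weight-matched, n = 6 per group, fasted 20 h with water available. Oral dosing in 0.5% Tween 80 / 0.25% sodium carboxymethylcellulose, with vehicle-only controls. 500 µg E. coli LPS (B4) in phosphate buffer given i.p. 30 min later. Retro-orbital bleed 90 min after LPS. Serum spun 4000 rpm for 20 min, held at 4 °C overnight, then TNF-α measured by mouse ELISA kit.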

Ratio IC50 (Homo sapiens) | IC50 [1] | IC50 [2] | IC50 [3] | Structure (SMILES) | inhibition in vivo at 10 mg/kg (Rattus norvegicus) | inhibition in vivo at 10 mg/kg (Mus musculus)
4 | 35.6 µM | 26.4 µM | 6.6 µM | N#C/N=C1/SCCN1C(=O)c1ccc(-c2ccc(Cl)cc2)o1 | – | –
3.39 | 74.3 µM | 99.8 µM | 29.4 µM | N#C/N=C1/SCCN1C(=O)c1ccc(-c2cccc(Cl)c2)o1 | – | –
– | – | – | – | COc1ccc(C2CNC(=O)C2)cc1OC1CCCC1 (stereo not drawn) [ROLIPRAM] | 36.8% | 45.3%
6.68 | 15.3 µM | 18.7 µM | 2.8 µM | COc1ccc(-c2ccc(C(=O)N3CCS/C3=N/C#N)o2)cc1 | 33.8% | 40.5%
– | 110 µM | – | 62.4 µM | N#C/N=C1/SCCN1C(=O)c1ccc(-c2ccccc2F)o1 | – | –
4.93 | 29.8 µM | 55.7 µM | 11.3 µM | N#C/N=C1/SCCN1C(=O)c1ccc(-c2ccc(F)cc2)o1 | – | –
– | 123 µM | – | 62.8 µM | N#C/N=C1/SCCN1C(=O)c1ccc(-c2ccccc2Cl)o1 | – | –
6.04 | 53.9 µM | 121 µM | 20.1 µM | Cc1ccc(-c2ccc(CN3CCS/C3=N/C#N)o2)cc1 | – | –
– | 149 µM | – | 102 µM | N#C/N=C1/SCCN1Cc1ccc(-c2ccccc2Cl)o1 | – | –
6.75 | 22.1 µM | 45.9 µM | 6.8 µM | N#C/N=C1/SCCN1C(=O)c1coc(-c2ccc(F)cc2)n1 | – | –
5.85 | 45.8 µM | 111 µM | 18.9 µM | N#C/N=C1/SCCN1Cc1ccc(-c2ccc(F)cc2)o1 | – | –
– | 142 µM | – | 71.2 µM | N#C/N=C1/SCCN1C(=O)c1coc(-c2ccccc2)n1 | – | –
– | 139 µM | – | 49.6 µM | N#C/N=C1/SCCN1C(=O)c1ccc(-c2ccc(Br)cc2)o1 | – | –
– | 64.3 µM | – | 27.6 µM | N#C/N=C1/SCCN1C(=O)c1coc(-c2cccc(F)c2)n1 | – | –
– | 121 µM | – | 85.6 µM | N#C/N=C1/SCCN1Cc1ccc(-c2ccccc2F)o1 | – | –
– | 131 µM | – | 46.7 µM | N#C/N=C1/SCCN1C(=O)c1coc(-c2ccc(Br)cc2)n1 | – | –
11.2 | 11.8 µM | 15.7 µM | 1.4 µM | COc1ccc(-c2nc(C(=O)N3CCS/C3=N/C#N)co2)cc1 | 42.1% | 52.6%

Ratio IC50 (Homo sapiens) | IC50 [1] | IC50 [2] | IC50 [3] | Structure (SMILES) | inhibition in vivo at 10 mg/kg (Rattus norvegicus) | inhibition in vivo at 10 mg/kg (Mus musculus)
– | 89.7 µM | – | 62.8 µM | N#C/N=C1/SCCN1Cc1ccc(-c2cccc(Cl)c2)o1 | – | –
– | 92.8 µM | – | 52.8 µM | N#C/N=C1/SCCN1C(=O)c1coc(-c2ccccc2F)n1 | – | –
– | 199 µM | – | 162 µM | N#C/N=C1/SCCN1Cc1ccc(-c2ccccc2)o1 | – | –
7.27 | 35.2 µM | 66.9 µM | 9.2 µM | Cc1ccc(-c2nc(C(=O)N3CCS/C3=N/C#N)co2)cc1 | – | –
– | 101 µM | – | 40.3 µM | N#C/N=C1/SCCN1C(=O)c1coc(-c2ccccc2Cl)n1 | – | –
– | 72.6 µM | – | 37.8 µM | N#C/N=C1/SCCN1C(=O)c1ccc(-c2cccc(F)c2)o1 | – | –
– | 170 µM | – | 111 µM | N#C/N=C1/SCCN1C(=O)c1ccc(-c2ccccc2)o1 | – | –
6.06 | 49.3 µM | 98.7 µM | 16.3 µM | N#C/N=C1/SCCN1C(=O)c1coc(-c2c(F)cccc2F)n1 | – | –
4.01 | 60.1 µM | 88.6 µM | 22.1 µM | N#C/N=C1/SCCN1C(=O)c1ccc(-c2c(F)cccc2F)o1 | – | –
3.71 | 44.2 µM | 58.3 µM | 15.7 µM | N#C/N=C1/SCCN1Cc1ccc(-c2ccc(Cl)cc2)o1 | – | –
– | 156 µM | – | 52.7 µM | N#C/N=C1/SCCN1Cc1ccc(-c2ccc(Br)cc2)o1 | – | –
7.44 | 27.2 µM | 26.8 µM | 3.6 µM | N#C/N=C1/SCCN1C(=O)c1coc(-c2ccc(Cl)cc2)n1 | – | –
– | 89.5 µM | – | 59.7 µM | N#C/N=C1/SCCN1Cc1ccc(-c2cccc(F)c2)o1 | – | –
3.49 | 82.3 µM | 160 µM | 45.7 µM | N#C/N=C1/SCCN1Cc1ccc(-c2c(F)cccc2F)o1 | – | –
5.66 | 62.5 µM | 102 µM | 18.1 µM | N#C/N=C1/SCCN1C(=O)c1coc(-c2cccc(Cl)c2)n1 | – | –
3.42 | 36.8 µM | 32.8 µM | 9.6 µM | COc1ccc(-c2ccc(CN3CCS/C3=N/C#N)o2)cc1 | 28.7% | 31.2%
4.34 | 41.3 µM | 54.3 µM | 12.5 µM | Cc1ccc(-c2ccc(C(=O)N3CCS/C3=N/C#N)o2)cc1 | – | –
